Test results: ChEMBL document CHEMBL4052702 (Bioorg Med Chem Lett, 2017)
Calls of active or inactive are those of the source. The rule behind the calls is not given here.

Experiments:
[1] = target: T1, Protein deacetylase HDAC6 (Homo sapiens) (UniProt Q9UBN7); assay: Inhibition of HDAC6 in human U937 cells assessed as increase in acetylated-alpha-tubulin level incubated for 18 hrs by Western blot method; assay type: cell-based
T1 sequence (whole entry): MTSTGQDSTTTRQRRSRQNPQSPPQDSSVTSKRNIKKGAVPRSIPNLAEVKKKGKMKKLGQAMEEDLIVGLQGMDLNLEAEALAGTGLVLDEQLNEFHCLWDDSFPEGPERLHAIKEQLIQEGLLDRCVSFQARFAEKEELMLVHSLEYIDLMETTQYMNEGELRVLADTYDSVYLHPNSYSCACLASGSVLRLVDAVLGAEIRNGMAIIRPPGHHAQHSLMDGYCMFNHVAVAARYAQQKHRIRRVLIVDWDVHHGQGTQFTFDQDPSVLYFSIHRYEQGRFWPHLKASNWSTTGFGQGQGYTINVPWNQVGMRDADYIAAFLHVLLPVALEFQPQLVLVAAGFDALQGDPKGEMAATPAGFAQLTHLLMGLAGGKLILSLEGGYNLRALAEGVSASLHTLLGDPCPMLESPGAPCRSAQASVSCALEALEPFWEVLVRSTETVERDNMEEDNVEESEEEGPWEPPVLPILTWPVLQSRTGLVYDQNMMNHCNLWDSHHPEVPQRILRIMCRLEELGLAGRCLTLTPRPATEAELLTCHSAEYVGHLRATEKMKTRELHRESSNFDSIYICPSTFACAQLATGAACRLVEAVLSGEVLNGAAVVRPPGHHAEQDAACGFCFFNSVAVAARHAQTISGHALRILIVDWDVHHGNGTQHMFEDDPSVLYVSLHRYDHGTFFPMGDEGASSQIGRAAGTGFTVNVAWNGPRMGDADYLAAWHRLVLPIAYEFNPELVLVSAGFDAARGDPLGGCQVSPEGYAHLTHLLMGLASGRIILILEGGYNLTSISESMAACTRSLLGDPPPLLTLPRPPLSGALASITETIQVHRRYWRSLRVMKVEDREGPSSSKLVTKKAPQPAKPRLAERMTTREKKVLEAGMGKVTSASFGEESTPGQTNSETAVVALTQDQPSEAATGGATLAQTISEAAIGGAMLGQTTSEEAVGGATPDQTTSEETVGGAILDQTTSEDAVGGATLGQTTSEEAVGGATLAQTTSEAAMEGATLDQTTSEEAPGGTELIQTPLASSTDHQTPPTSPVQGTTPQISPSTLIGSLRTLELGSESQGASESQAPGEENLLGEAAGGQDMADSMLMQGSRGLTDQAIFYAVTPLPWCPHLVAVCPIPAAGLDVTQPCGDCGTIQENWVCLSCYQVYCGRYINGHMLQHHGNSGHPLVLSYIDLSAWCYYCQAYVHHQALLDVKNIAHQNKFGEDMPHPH
Outline: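 U937 cells were treated with inhibitor at 10–40 µM, with 1% DMSO as vehicle control. Cells were then lysed, run on SDS-PAGE, transferred to PVDF and western-blotted for acetyl-Lys40 α-tubulin, with acetyl-Lys9 histone H3 as the class I marker. GAPDH was probed as a loading control, and trials were repeated.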

[2] = target: T2, Histone deacetylase 3 (Homo sapiens, UniProt O15379); assay: Inhibition of HDAC3 in human U937 cells assessed as increase in acetylated-histone H3 level at 10 to 40 uM incubated for 18 hrs by Western blot method; assay type: cell-based
T2 sequence (O15379 whole entry): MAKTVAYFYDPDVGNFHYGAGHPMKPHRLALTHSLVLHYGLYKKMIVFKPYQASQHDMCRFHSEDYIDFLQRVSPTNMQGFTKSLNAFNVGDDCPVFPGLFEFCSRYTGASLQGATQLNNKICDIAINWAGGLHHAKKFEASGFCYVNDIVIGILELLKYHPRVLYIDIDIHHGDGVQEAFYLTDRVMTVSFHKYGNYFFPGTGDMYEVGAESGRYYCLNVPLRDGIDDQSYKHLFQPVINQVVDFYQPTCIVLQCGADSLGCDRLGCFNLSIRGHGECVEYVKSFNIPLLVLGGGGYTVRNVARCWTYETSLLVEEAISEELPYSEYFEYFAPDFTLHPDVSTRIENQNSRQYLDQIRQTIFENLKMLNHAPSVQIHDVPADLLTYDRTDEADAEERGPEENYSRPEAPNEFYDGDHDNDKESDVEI
Outline: (§1)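 U937 cells were treated with 10–40 µM compound, with a 1% DMSO vehicle control. Cells were then lysed and the lysates run on SDS-PAGE and transferred to PVDF. Blots were probed for histone H3 acetyl-Lys9, which reports class I HDAC (1, 2, 3) inhibition, with GAPDH as the loading control. Repeat trials were run.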

[3] = target: Histone deacetylase 1 (Homo sapiens, UniProt Q13547); assay: Inhibition of HDAC1 in human U937 cells assessed as increase in acetylated-histone H3 level at 10 to 40 uM incubated for 18 hrs by Western blot method; assay type: cell-based; outline: as §1
Chain of Histone deacetylase 1 (Q13547 whole entry): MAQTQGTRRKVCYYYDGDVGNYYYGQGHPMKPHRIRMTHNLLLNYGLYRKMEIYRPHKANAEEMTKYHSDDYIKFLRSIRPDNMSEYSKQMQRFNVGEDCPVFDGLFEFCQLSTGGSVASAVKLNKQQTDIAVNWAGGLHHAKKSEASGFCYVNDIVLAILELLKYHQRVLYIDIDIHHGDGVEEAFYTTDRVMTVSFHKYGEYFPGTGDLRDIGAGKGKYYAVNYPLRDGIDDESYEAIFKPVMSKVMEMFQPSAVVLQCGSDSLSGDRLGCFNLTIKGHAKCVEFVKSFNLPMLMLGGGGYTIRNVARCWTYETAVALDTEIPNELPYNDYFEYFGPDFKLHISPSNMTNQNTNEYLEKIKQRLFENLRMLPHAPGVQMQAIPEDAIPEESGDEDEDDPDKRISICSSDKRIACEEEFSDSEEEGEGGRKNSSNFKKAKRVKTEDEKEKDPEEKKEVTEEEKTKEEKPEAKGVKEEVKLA

[4] = target: T3, Histone deacetylase 2 (Homo sapiens, UniProt Q92769); assay: Inhibition of HDAC2 in human U937 cells assessed as increase in acetylated-histone H3 level at 10 to 40 uM incubated for 18 hrs by Western blot method; assay type: cell-based; outline: as §1
T3 sequence (Q92769 whole entry): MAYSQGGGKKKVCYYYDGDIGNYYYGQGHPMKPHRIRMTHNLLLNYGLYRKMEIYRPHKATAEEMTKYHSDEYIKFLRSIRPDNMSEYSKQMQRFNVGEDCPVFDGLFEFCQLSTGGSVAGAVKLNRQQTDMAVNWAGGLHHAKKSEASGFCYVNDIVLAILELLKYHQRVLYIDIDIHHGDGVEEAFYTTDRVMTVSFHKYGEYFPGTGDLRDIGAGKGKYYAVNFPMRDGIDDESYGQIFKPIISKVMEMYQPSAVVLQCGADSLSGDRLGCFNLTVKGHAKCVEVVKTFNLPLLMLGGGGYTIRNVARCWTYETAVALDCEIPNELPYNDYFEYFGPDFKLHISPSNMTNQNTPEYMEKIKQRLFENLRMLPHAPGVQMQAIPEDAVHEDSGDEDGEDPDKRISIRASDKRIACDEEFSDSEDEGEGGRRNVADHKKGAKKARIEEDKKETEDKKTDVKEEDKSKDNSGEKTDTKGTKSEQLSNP

[5] = species on record: Homo sapiens; assay: Inhibition of HDAC in human HeLa-S3 cells lysates assessed as remaining enzyme activity at 1.2 x 10^-5 M pre-incubated for 15 mins before HDAC-Glo I/II substrate addition and measured after 30 mins post substrate addition; assay type: cell-free
[6] = target: T3, Histone deacetylase 2; assay: Inhibition of HDAC2 (unknown origin) assessed as remaining enzyme activity at 5 x 10^-7 M by ELISA-based assay
[7] = species on record: Homo sapiens; assay: Inhibition of HDAC in human HeLa-S3 cells lysates assessed as remaining enzyme activity at 3 x 10^-6 M pre-incubated for 15 mins before HDAC-Glo I/II substrate addition and measured after 30 mins post substrate addition; assay type: cell-free
[8] = target: T2, Histone deacetylase 3; assay: Inhibition of HDAC3 (unknown origin) assessed as remaining enzyme activity at 5 x 10^-7 M by ELISA-based assay
[9] = species on record: Homo sapiens; assay: Inhibition of HDAC in human HeLa-S3 cells lysates assessed as remaining enzyme activity at 6 x 10^-6 M pre-incubated for 15 mins before HDAC-Glo I/II substrate addition and measured after 30 mins post substrate addition; assay type: cell-free
[10] = species on record: Homo sapiens; assay: Inhibition of HDAC in human HeLa-S3 cells lysates assessed as remaining enzyme activity at 7.5 x 10^-7 M pre-incubated for 15 mins before HDAC-Glo I/II substrate addition and measured after 30 mins post substrate addition; assay type: cell-free
[11] = target: T3, Histone deacetylase 2; assay: Inhibition of HDAC2 (unknown origin) assessed as remaining enzyme activity at 0.25 uM by ELISA-based assay
Outline: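 Isoform screen by ELISA-based HDAC activity assay against HDAC1, HDAC2, HDAC3 and HDAC6. Each analog was tested at one final concentration: 0.025, 0.125, 0.25 or 1.25 µM. Read-out is percent deacetylase activity remaining, given as the mean with standard error of at least two independent trials.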

| Structure (SMILES) | inhibition [1] | inhibition [2] | inhibition [3] | inhibition [4] | Activity [5] [%] | Activity [6] [%] | Activity [7] [%] | Activity [8] [%] | Activity [9] [%] | Activity [10] [%] | Activity [11] [%] |
| --- | --- | --- | --- | --- | --- | --- | --- | --- | --- | --- | --- |
| O=C(CCCC(CCC(=O)Nc1ccccc1)Cc1ccccc1)NO (stereo unspecified) | Dose-dependent effect | Active | Active | Active |  |  |  |  |  |  |  |
| CCCCC(CCCC(=O)NO)CCC(=O)Nc1ccccc1 (stereo unspecified) |  |  |  |  | 23 | 73 | 66 | 83 | 42 | 101 | 83 |
